These results are taken from ChEMBL document CHEMBL1141109, “Synthesis of an estrogen receptor beta-selective radioligand: 5-[18F]fluoro-(2R,3S)-2,3-bis(4-hydroxyphenyl)pentanenitrile and comparison of in vivo distribution with 16alpha-[18F]fluoro-17beta-estradiol” (J Med Chem, 2005).

Series [1] is described as follows: Biodistribution of [18F]FEDPN in rat lung after 1 h when given in tail vein; (n=5). As to conditions: in vivo, iv. Format: ADME, organism-based. In short, it runs like this:
(§1)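 Immature female Sprague–Dawley rats (<25 days old) under isoflurane/O2 got 20 µCi tracer in 150 µL 20% ethanol/saline by tail vein. […] Rats were killed at 30 min, 1 h or 2 h. Organs were blotted, weighed and gamma-counted against an injectate standard. Data are %ID/g ± SD, five rats per point.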

Series [2] in a line: Biodistribution of [18F]FEDPN in rat bone after 1 h block when given in tail vein; (n=5). As to conditions: in vivo, iv. The class given is ADME, organism-based, Bone element. An outline of the steps: as §1
A short description of series [3]: Biodistribution of [18F]FEDPN in alpha estrogen receptor knock out mouse blood after 1 h; (n=3). The settings on record: in vivo. The class given is ADME, organism-based. An outline of the steps:
(§2)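 ERKO female mice (αERKO or βERKO), rested 48 h after shipping, placed on estrogen-free chow, and staged by daily vaginal smears. Injected in a nonestrous stage with 11 µCi [18F]FEDPN in 130 µL of 10% ethanol/saline. Killed at 30 min, 1 h or 2 h. Organs counted and reported as %ID/g ± SD, three animals per point.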

The nature of series [4]: Biodistribution of [18F]FEDPN in beta estrogen receptor knock out mouse uterus after 30 min; (n=3). As to conditions: in vivo, 0.5 h. The class given is ADME, organism-based. An outline of the steps:
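αERKO and βERKO mice were fed estrogen-free chow and staged by daily vaginal smears. Mice in a nonestrous stage each received 11 µCi tracer in 130 µL 10% ethanol/saline. Organs were taken at 30 min, 1 h or 2 h and gamma-counted. Uptake is expressed as %ID/g ± SD, three animals per point.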

Series [5] can be described thus: Biodistribution of [18F]-FEDPN in rat uterus after 2 h when given in tail vein; (n=5). The class given is ADME, organism-based. As to conditions: in vivo, iv. In short, it runs like this:
(§3)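 Immature female Sprague–Dawley rats (<25 days old) anesthetized with isoflurane/O2. Given 20 µCi tracer by tail vein in 150 µL of 20% ethanol/saline. […] Killed at 30 min, 1 h or 2 h. Blood and organs blotted, weighed and gamma-counted against a standard dilution of the injectate. Reported as %ID/g ± SD, n=5.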

Series [6] in a line: Biodistribution of [18F]FEDPN in alpha estrogen receptor knock out mouse brain after 30 min; (n=3). The class given is ADME, organism-based. The settings on record: in vivo, 0.5 h. In short, it runs like this: as §2
Series [7] can be described thus: Biodistribution of [18F]FEDPN in rat blood after 30 min when given in tail vein; (n=5). As to conditions: in vivo, iv, 0.5 h. The class given is ADME, organism-based. An outline of the steps: as §1
Series [8] is described as follows: Biodistribution of [18F]FEDPN in alpha estrogen receptor knock out mouse lung after 1 h; (n=3). Format: ADME, organism-based. As to conditions: in vivo. An outline of the steps: (§4)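 αERKO and βERKO mice, staged by daily vaginal smears and kept on estrogen-free chow, were studied in a nonestrous stage. Each mouse received 11 μCi of tracer in 130 μL of 10% ethanol/saline. Mice were killed at 30 min, 1 h or 2 h (n = 3 each). Organs were removed, blotted, weighed and gamma-counted against an injectate standard. Uptake is given as %ID/g ± SD.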

Series [9] can be described thus: Biodistribution of [18F]-FEDPN in rat heart after 1 hr when given in tail vein; (n=5). The class given is ADME, organism-based. As to conditions: in vivo, iv. An outline of the steps: as §3
A short description of series [10]: Biodistribution of [18F]FEDPN in rat bone after 30 min when given in tail vein; (n=5). The class given is ADME, organism-based, Bone element. The settings on record: in vivo, iv, 0.5 h. In short, it runs like this: as §1
Series [11] in a line: Biodistribution of [18F]FEDPN in beta estrogen receptor knock out mouse fat after 1 h; (n=3). Format: ADME, organism-based, Adipose tissue. As to conditions: in vivo. In short, it runs like this:
as §4

Series [12] in a line: Biodistribution of [18F]FEDPN in alpha estrogen receptor knock out mouse kidney after 30 min; (n=3). Format: ADME, organism-based. The settings on record: in vivo, 0.5 h. In short, it runs like this: as §2
Series [13] can be described thus: Biodistribution of [18F]FEDPN in rat fat after 1 h block when given in tail vein; (n=5). Format: ADME, organism-based, Adipose tissue. The settings on record: in vivo, iv. An outline of the steps: as §1
A short description of series [14]: Biodistribution of [18F]FEDPN in alpha estrogen receptor knock out mouse heart after 30 min; (n=3). The class given is ADME, organism-based. As to conditions: in vivo, 0.5 h. In short, it runs like this: as §2
The nature of series [15]: Biodistribution of [18F]-FEDPN in rat kidney after 1 hr block when given in tail vein; (n=5). The settings on record: in vivo, iv. The class given is ADME, organism-based. An outline of the steps: as §3
In series [16] the target is Estrogen receptor (Mus musculus) (UniProt O08537+P19785). Description: Ratio of [18F]FEDPN uptake in uterus of ERbeta KO-mouse (diestrus) and ERalpha KO-mouse (nonestrus) after 30 min.
Estrogen receptor (Mus musculus), sequence (O08537 whole entry, looked up): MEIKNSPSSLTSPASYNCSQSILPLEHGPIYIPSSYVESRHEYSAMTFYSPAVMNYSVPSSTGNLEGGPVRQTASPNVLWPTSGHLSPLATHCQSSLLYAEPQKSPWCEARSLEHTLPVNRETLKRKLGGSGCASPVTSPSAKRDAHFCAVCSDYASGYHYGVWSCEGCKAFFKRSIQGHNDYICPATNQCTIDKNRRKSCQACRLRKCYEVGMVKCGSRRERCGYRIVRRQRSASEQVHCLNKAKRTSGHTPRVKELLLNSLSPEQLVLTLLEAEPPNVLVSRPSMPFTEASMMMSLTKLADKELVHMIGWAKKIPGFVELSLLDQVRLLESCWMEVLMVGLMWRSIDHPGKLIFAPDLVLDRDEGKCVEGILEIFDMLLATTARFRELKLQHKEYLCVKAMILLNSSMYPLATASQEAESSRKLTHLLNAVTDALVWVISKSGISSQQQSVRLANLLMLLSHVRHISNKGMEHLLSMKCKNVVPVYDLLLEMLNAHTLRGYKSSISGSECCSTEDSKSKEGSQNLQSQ
Estrogen receptor (Mus musculus), sequence (P19785 whole entry, looked up): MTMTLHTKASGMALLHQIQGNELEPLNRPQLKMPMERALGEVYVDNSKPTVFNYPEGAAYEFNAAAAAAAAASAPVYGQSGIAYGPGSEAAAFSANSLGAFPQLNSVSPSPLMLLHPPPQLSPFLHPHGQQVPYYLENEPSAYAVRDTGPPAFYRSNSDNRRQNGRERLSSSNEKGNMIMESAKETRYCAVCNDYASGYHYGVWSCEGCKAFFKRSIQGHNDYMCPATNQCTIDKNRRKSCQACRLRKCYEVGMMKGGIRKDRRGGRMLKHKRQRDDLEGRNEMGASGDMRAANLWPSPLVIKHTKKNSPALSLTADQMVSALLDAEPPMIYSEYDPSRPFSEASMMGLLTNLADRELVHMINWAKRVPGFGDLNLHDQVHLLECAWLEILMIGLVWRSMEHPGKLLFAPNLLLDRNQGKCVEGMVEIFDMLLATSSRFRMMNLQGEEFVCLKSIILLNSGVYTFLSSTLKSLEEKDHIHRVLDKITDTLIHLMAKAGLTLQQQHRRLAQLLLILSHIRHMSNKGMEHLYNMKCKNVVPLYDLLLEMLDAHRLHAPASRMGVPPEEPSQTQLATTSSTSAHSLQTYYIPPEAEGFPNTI
The nature of series [17]: Biodistribution of [18F]FEDPN in alpha estrogen receptor knock out mouse brain after 1 h; (n=3). The class given is ADME, organism-based. As to conditions: in vivo. An outline of the steps:
as §2

The nature of series [18]: Biodistribution of [18F]FES in beta estrogen receptor knock out mouse heart after 1 h; (n=3). The class given is ADME, organism-based. As to conditions: in vivo.
Series [19] is described as follows: Biodistribution of [18F]FES in alpha estrogen receptor knock out mouse fat after 30 min; (n=3). The class given is ADME, organism-based, Adipose tissue. As to conditions: in vivo, 0.5 h. An outline of the steps: (§5)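 Female αERKO mice were rested 48 h after shipping and fed estrogen-free chow. They were staged by daily vaginal smears and studied in diestrus. Each received 13 µCi [18F]FES in 100 µL 10% ethanol/saline and was sacrificed at 30 min, 1 h or 2 h (n = 3 per time). Tissue uptake is given as %ID/g ± SD.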

Series [20] is described as follows: Biodistribution of [18F]-FES in alpha estrogen receptor knock out mouse bone after 2 h; (n=3). Format: ADME, organism-based, Bone element. The settings on record: in vivo. In short, it runs like this: as §5
Series [21] is described as follows: Biodistribution of [18F]FES in beta estrogen receptor knock out mouse spleen after 1 h; (n=3). Format: ADME, organism-based. The settings on record: in vivo.
Series [22] is described as follows: Biodistribution of [18F]FES in alpha estrogen receptor knock out mouse heart after 2 h; (n=3). The class given is ADME, organism-based. The settings on record: in vivo. In short, it runs like this: as §5
A short description of series [23]: Biodistribution of [18F]FES in alpha estrogen receptor knock out mouse spleen after 2 h; (n=3). The class given is ADME, organism-based. The settings on record: in vivo.
A short description of series [24]: Biodistribution of [18F]FES in beta estrogen receptor knock out mouse lung after 30 min; (n=3). Format: ADME, organism-based. The settings on record: in vivo, 0.5 h.
Series [25] can be described thus: Biodistribution of [18F]FES in alpha estrogen receptor knock out mouse muscle after 30 min; (n=3). The class given is ADME, organism-based, Muscle tissue. As to conditions: in vivo, 0.5 h.
Series [26] can be described thus: Biodistribution of [18F]FES in alpha estrogen receptor knock out mouse heart after 1 h; (n=3). Format: ADME, organism-based. As to conditions: in vivo. In short, it runs like this:
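Female αERKO mice rested 48 h after shipping and fed estrogen-free chow. Estrous stage was checked by daily vaginal smears, and mice were used in diestrus. Each received 13 µCi [18F]FES in 100 µL 10% ethanol/saline. Animals were sacrificed at 30 min, 1 h or 2 h (n = 3 each). Tissue uptake is reported as %ID/g ± SD.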

Series [27] is described as follows: Biodistribution of [18F]FES in alpha estrogen receptor knock out mouse lung after 1 h; (n=3). Format: ADME, organism-based. As to conditions: in vivo.
The nature of series [28]: Biodistribution of [18F]FES in beta estrogen receptor knock out mouse blood after 2 h; (n=3). Format: ADME, organism-based. The settings on record: in vivo.
Series [29] is described as follows: Biodistribution of [18F]-FES in beta estrogen receptor knock out mouse bone after 30 min(n=2); mice in nonestrus stage. Format: ADME, organism-based, Bone element. As to conditions: in vivo, 0.5 h. In short, it runs like this:
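Female βERKO mice on estrogen-free chow were staged by vaginal smear and used in a nonestrus (diestrus) stage. Each received 13 µCi [18F]FES in 100 µL 10% ethanol/saline and was sacrificed at 30 min (n = 2). Uptake is given as %ID/g ± SD.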

Series [30] is described as follows: Biodistribution of [18F]FES in beta estrogen receptor knock out mouse uterus after 2 h; (n=3). Format: ADME, organism-based. As to conditions: in vivo.
The nature of series [31]: Biodistribution of [18F]FES in alpha estrogen receptor knock out mouse ovaries after 30 min; (n=3). Format: ADME, organism-based, Female gonad. The settings on record: in vivo, 0.5 h.
Series [32] in a line: Biodistribution of [18F]FES in beta estrogen receptor knock out mouse uterus after 30 min; (n=3). The settings on record: in vivo, 0.5 h. The class given is ADME, organism-based.
Series [33] is described as follows: Biodistribution of [18F]FES in beta estrogen receptor knock out mouse lung after 30 min(n=2); mice in nonestrus stage. Format: ADME, organism-based. As to conditions: in vivo, 0.5 h.

For `N#C[C@H](c1ccc(O)cc1)[C@@H](CCF)c1ccc(O)cc1`, the Biodistribution amounted to 0.44 %ID/g in series [1]; 1.82 %ID/g in series [2]; 0.42 %ID/g in [3]; 1.85 %ID/g in [4]; 0.28 %ID/g in series [5]; 0.96 %ID/g in series [6]. Moreover, the Biodistribution was 0.64 %ID/g in [7]; 2.04 %ID/g in series [8]; 0.29 %ID/g in series [9]; 2.12 %ID/g in series [10]; 0.33 %ID/g in series [11]; 7.22 %ID/g in [12]. Moreover, the Biodistribution in [13] was determined as 0.21 %ID/g; in series [14], 1.57 %ID/g; in [15], 1.01 %ID/g; in [17], 0.51 %ID/g. For the same molecule, in [16], the Ratio was 1.67.
As for `C[C@]12CC[C@@H]3c4ccc(O)cc4CC[C@H]3[C@@H]1C[C@@H](F)[C@@H]2O` [FLUOROESTRADIOL], the Biodistribution in series [18] is listed as 0.46 %ID/g; in series [19] it was 1.51 %ID/g; in [20], 0.23 %ID/g; in series [21], 0.91 %ID/g; in series [22], 0.1 %ID/g; in series [23] it was 0.18 %ID/g. The Biodistribution in [24] came out at 3.74 %ID/g; in [25], 0.77 %ID/g; in series [26] it was 0.15 %ID/g; in series [27], 0.39 %ID/g; in series [28], 0.16 %ID/g; in series [29], 1.26 %ID/g. In addition, the Biodistribution in [30] amounted to 9.23 %ID/g; in [31] it was 2.52 %ID/g; in [32], 8.34 %ID/g; in [33], 3.57 %ID/g.
